Assays:
[1] = target: Glutamate receptor ionotropic, kainate 1 (Homo sapiens, UniProt P39086); assay: Binding affinity to GluK1 receptor (unknown origin)
Glutamate receptor 2 = Glutamate receptor 2 (Homo sapiens, UniProt P42262); assay: Binding affinity to GluA2 receptor (unknown origin)
[2] = Oral bioavailability in Fischer rat at 10 mg/kg; type: ADME, organism-based; details: in vivo
Summary of the method: (§1)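 Fischer rats; amino acid dosed orally as diethyl ester hydrochloride salt, 30 mg/kg (one entry at 10 mg/kg), three rats per time point. Amino acid plasma levels measured: AUC 0 to infinity, Cmax as maximum observed concentration, Tmax as time at Cmax. %F is amino acid exposure after oral ester dosing relative to the amino acid given iv.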

[3] = Cmax in Fischer rat at 10 mg/kg, po; type: ADME, organism-based; set-up: dose 10 mg/kg, route oral; details: in vivo; summary of the method: as §1
[4] = AUC (0 to infinity) in Fischer rat at 10 mg/kg, po; type: ADME, organism-based; set-up: time infinity, dose 10 mg/kg, route oral; details: plasma; summary of the method: as §1
[5] = Tmax in Fischer rat at 10 mg/kg, po; type: ADME, organism-based; set-up: dose 10 mg/kg, route oral; details: in vivo; summary of the method: as §1
Rattus norvegicus [6] = assay: Analgesic activity in rat assessed as reversal of formalin-induced pain at 30 mg/kg, po; type: functional
Summary of the method: (§2)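 Rat formalin pain model; amino acid given p.o. as diethyl ester hydrochloride salt at 30 mg/kg (one entry at 100 mg/kg), N = 8–9; vehicle controls N = 8–12. Read-out is % reversal of formalin-induced pain.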

Rattus norvegicus [7] = assay: Neurotoxicity in po dosed rat assessed as sedative effect by rotorod test; type: toxicity, organism-based; details: in vivo
Summary of the method: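 Rotorod test in rats for sedative or ataxic effects; amino acid given p.o. as diethyl ester hydrochloride salt at several doses, N = 8, vehicle controls N = 8; minimal effective dose (MED) reported.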

[8] = Cmax in Fischer rat at 30 mg/kg, po; type: ADME, organism-based; set-up: dose 30 mg/kg, route oral; details: in vivo; summary of the method: as §1
[9] = Tmax in Fischer rat at 30 mg/kg, po; type: ADME, organism-based; set-up: dose 30 mg/kg, route oral; details: in vivo; summary of the method: as §1
[10] = AUC (0 to infinity) in Fischer rat at 30 mg/kg, po; type: ADME, organism-based; set-up: time infinity, dose 30 mg/kg, route oral; details: plasma; summary of the method: as §1
Rattus norvegicus [11] = assay: Antihyperalgesic activity against carrageenan-induced thermal hyperalgesia in po dosed rat; type: functional; details: read-out: MED
Summary of the method: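 Rat carrageenan-induced thermal hyperalgesia; amino acid given p.o. as diethyl ester hydrochloride salt at several doses, N = 6 per group; vehicle controls N = 6. Reported as minimal effective dose (MED).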

[12] = Oral bioavailability in Fischer rat at 30 mg/kg; type: ADME, organism-based; details: in vivo; summary of the method: as §1
Rattus norvegicus [13] = assay: Analgesic activity in rat assessed as reversal of formalin-induced pain at 100 mg/kg, po; type: functional; summary of the method: as §2

Chain of Glutamate receptor 2 (P42262 whole entry): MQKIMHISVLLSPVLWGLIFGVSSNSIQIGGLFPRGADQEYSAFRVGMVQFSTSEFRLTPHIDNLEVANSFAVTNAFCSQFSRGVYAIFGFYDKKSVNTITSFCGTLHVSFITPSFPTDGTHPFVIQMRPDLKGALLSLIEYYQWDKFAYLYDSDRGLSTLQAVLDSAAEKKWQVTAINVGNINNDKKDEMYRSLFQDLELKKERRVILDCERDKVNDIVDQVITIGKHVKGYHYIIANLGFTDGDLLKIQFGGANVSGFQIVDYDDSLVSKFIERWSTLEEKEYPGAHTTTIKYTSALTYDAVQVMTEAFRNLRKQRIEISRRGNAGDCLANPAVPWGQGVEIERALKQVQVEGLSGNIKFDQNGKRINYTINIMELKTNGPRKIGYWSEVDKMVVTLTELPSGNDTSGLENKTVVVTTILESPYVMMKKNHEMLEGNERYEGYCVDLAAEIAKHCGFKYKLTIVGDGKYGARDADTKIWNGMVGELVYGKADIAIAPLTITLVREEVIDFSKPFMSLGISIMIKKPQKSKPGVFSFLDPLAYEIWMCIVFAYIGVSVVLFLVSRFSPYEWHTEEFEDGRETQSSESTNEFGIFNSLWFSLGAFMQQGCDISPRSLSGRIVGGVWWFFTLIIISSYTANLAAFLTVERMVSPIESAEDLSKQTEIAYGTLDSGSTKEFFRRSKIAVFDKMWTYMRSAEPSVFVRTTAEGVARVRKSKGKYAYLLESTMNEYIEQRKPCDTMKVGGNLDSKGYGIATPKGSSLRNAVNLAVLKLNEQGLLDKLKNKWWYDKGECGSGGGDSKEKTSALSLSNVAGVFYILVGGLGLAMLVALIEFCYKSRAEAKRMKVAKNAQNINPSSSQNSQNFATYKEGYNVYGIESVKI
Chain of Glutamate receptor ionotropic, kainate 1 (P39086 whole entry): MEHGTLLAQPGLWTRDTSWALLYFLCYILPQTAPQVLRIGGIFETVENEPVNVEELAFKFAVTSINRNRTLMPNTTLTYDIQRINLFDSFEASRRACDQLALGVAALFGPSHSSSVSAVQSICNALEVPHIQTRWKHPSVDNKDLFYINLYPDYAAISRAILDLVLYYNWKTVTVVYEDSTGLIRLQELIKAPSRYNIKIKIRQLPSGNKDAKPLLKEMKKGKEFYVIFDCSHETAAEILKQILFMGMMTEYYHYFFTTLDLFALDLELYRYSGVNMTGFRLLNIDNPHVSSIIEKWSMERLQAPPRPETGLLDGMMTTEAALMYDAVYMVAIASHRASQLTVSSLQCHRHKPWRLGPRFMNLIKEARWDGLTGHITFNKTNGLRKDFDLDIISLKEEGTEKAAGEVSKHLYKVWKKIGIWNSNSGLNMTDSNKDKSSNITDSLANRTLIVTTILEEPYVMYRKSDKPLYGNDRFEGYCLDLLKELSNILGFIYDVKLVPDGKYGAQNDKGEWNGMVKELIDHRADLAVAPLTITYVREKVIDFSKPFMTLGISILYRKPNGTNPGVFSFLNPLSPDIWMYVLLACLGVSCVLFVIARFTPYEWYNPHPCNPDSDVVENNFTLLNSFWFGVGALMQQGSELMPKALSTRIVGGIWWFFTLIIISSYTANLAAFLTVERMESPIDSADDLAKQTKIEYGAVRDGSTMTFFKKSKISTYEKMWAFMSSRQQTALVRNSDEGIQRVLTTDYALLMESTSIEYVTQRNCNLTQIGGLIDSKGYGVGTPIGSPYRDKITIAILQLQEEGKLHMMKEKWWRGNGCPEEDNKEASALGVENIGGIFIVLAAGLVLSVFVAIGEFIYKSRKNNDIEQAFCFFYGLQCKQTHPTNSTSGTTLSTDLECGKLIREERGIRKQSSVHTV

| Ki [1] [µM] | Ki (Glutamate receptor 2) [µM] | SMILES | further results |
| --- | --- | --- | --- |
| 16 | 149 | O=C(O)c1cccc(C[C@H]2CC[C@H]3CN[C@H](C(=O)O)C[C@H]3C2)c1 | – |
| 228 | 818 | Cc1cccc(C(=O)O)c1O[C@H]1CC[C@H]2CN[C@H](C(=O)O)C[C@H]2C1 | – |
| 19 | 87 | COc1ccc(O[C@H]2CC[C@H]3CN[C@H](C(=O)O)C[C@H]3C2)c(C(=O)O)c1 | – |
| 9.9 | 107 | Cc1ccc(O[C@H]2CC[C@H]3CN[C@H](C(=O)O)C[C@H]3C2)c(C(=O)O)c1 | – |
| 3.6 | 3.3 | O=C(O)c1cc(Cl)ccc1N[C@H]1CC[C@H]2CN[C@H](C(=O)O)C[C@H]2C1 | – |
| 3.7 | 42 | O=C(O)c1cc(Cl)ccc1S[C@H]1CC[C@H]2CN[C@H](C(=O)O)C[C@H]2C1 | – |
| 1.5 | 19 | O=C(O)c1cc(Cl)ccc1O[C@H]1CC[C@H]2CN[C@H](C(=O)O)C[C@H]2C1 | – |
| 9.7 | 93 | O=C(O)c1c(F)cccc1O[C@H]1CC[C@H]2CN[C@H](C(=O)O)C[C@H]2C1 | – |
| 2.3 | 70 | O=C(O)c1ccccc1O[C@H]1CC[C@H]2CN[C@H](C(=O)O)C[C@H]2C1 | – |
| 0.8 | 15 | O=C(O)c1ccccc1S[C@H]1CC[C@H]2CN[C@H](C(=O)O)C[C@H]2C1 | – |
| – | 77 | O=C(O)c1ccccc1N[C@H]1CC[C@H]2CN[C@H](C(=O)O)C[C@H]2C1 | – |
| 67 | 29600 | O=C(O)c1ccccc1C[C@H]1CC[C@H]2CN[C@H](C(=O)O)C[C@H]2C1 | – |
| 6 | 44 | O=C(O)c1cccc(O[C@H]2CC[C@H]3CN[C@H](C(=O)O)C[C@H]3C2)c1 | – |
| – | 9 | O=C(O)c1cccc(S[C@H]2CC[C@H]3CN[C@H](C(=O)O)C[C@H]3C2)c1 | – |
| 8 | 238 | O=C(O)c1cccc(N[C@H]2CC[C@H]3CN[C@H](C(=O)O)C[C@H]3C2)c1 | – |
| 267 | 913 | O=C(O)c1ccc(O[C@H]2CC[C@H]3CN[C@H](C(=O)O)C[C@H]3C2)cc1 | – |

| Ki [1] [µM] | Ki (Glutamate receptor 2) [µM] | SMILES | further results |
| --- | --- | --- | --- |
| 19 | 418 | O=C(O)c1ccc(S[C@H]2CC[C@H]3CN[C@H](C(=O)O)C[C@H]3C2)cc1 | – |
| – | 1420 | O=C(O)c1ccc(N[C@H]2CC[C@H]3CN[C@H](C(=O)O)C[C@H]3C2)cc1 | – |
| – | 553 | Cl.O=C(O)c1ccc(C[C@H]2CC[C@H]3CN[C@H](C(=O)O)C[C@H]3C2)cc1 | bioavailability [2]: 62.5%; Cmax [3]: 539 ng/mL; AUC(0-inf) [4]: 1510 ng·h/mL; Tmax [5]: 60 min |
| 316 | 1470 | O=C(O)c1cccc(Cl)c1O[C@H]1CC[C@H]2CN[C@H](C(=O)O)C[C@H]2C1 | – |
| 0.5 | 8.8 | O=C(O)c1ccc(-c2ccccc2)cc1O[C@H]1CC[C@H]2CN[C@H](C(=O)O)C[C@H]2C1 | – |
| 6.2 | 111 | COc1ccc(C(=O)O)c(O[C@H]2CC[C@H]3CN[C@H](C(=O)O)C[C@H]3C2)c1 | – |
| 5.9 | 89 | Cc1ccc(C(=O)O)c(O[C@H]2CC[C@H]3CN[C@H](C(=O)O)C[C@H]3C2)c1 | – |
| 1.3 | 22 | O=C(O)c1ccc(Cl)cc1S[C@H]1CC[C@H]2CN[C@H](C(=O)O)C[C@H]2C1 | – |
| 2.1 | 151 | O=C(O)c1ccc(Cl)cc1O[C@H]1CC[C@H]2CN[C@H](C(=O)O)C[C@H]2C1 | – |
| 11 | 172 | O=C(O)c1cc(-c2ccccc2)ccc1O[C@H]1CC[C@H]2CN[C@H](C(=O)O)C[C@H]2C1 | – |
| – | – | CCOC(=O)c1ccccc1O[C@H]1CC[C@H]2CN[C@H](C(=O)OCC)C[C@H]2C1.Cl | Activity (Rattus norvegicus [6]): 21.8%; MED (Rattus norvegicus [7]): > 30 mg/kg; Cmax [8]: 9200 ng/mL; Tmax [9]: 30 min; AUC(0-inf) [10]: 24700 ng·h/mL; minimal effective dose (Rattus norvegicus [11]): 10 mg/kg; bioavailability [12]: 75.3% |
| – | – | CCOC(=O)c1ccc(C[C@H]2CC[C@H]3CN[C@H](C(=O)OCC)C[C@H]3C2)cc1.Cl | Activity (Rattus norvegicus [6]): 13.4%; MED (Rattus norvegicus [7]): > 30 mg/kg; minimal effective dose (Rattus norvegicus [11]): 10 mg/kg |
| – | – | CCOC(=O)c1ccccc1S[C@H]1CC[C@H]2CN[C@H](C(=O)OCC)C[C@H]2C1.Cl | MED (Rattus norvegicus [7]): > 100 mg/kg; Cmax [8]: 2980 ng/mL; Tmax [9]: 30 min; AUC(0-inf) [10]: 7530 ng·h/mL; minimal effective dose (Rattus norvegicus [11]): 10 mg/kg; bioavailability [12]: 38.8%; Activity (Rattus norvegicus [13]): 49.4% |
| – | – | CCOC(=O)c1ccc(Cl)cc1O[C@H]1CC[C@H]2CN[C@H](C(=O)OCC)C[C@H]2C1.Cl | Activity (Rattus norvegicus [6]): 14.9%; MED (Rattus norvegicus [7]): > 30 mg/kg; Cmax [8]: 6450 ng/mL; Tmax [9]: 30 min; AUC(0-inf) [10]: 9190 ng·h/mL; minimal effective dose (Rattus norvegicus [11]): > 10 mg/kg; bioavailability [12]: 32.9% |
| – | – | CCOC(=O)c1ccc(-c2ccccc2)cc1O[C@H]1CC[C@H]2CN[C@H](C(=O)OCC)C[C@H]2C1.Cl | Cmax [8]: 2700 ng/mL; Tmax [9]: 60 min; AUC(0-inf) [10]: 7230 ng·h/mL; bioavailability [12]: 22.2% |

Reference: ChEMBL document CHEMBL2440037, “GluK1 antagonists from 6-(carboxy)phenyl decahydroisoquinoline derivatives. SAR and evaluation of a prodrug strategy for oral efficacy in pain models” (Bioorg Med Chem Lett, 2013)
